Measurements taken from ChEMBL document CHEMBL1268844, “Synthesis of novel 3-amino and 29-hydroxamic acid derivatives of glycyrrhetinic acid as selective 11β-hydroxysteroid dehydrogenase 2 inhibitors” (Bioorg Med Chem, 2010).
pIC50: −log10 of the molar value.

What was measured:
[1] = biological target: T1, 11-beta-hydroxysteroid dehydrogenase type 2 (Homo sapiens) (UniProt P80365); test: Inhibition of human recombinant 11beta-HSD2 expressed in HEK293 cells assessed as residual conversion of [1,2,6,7-3H]-cortisol to cortisone at 0.2 uM by scintillation counting; assay type: cell-based
T1 sequence (whole entry): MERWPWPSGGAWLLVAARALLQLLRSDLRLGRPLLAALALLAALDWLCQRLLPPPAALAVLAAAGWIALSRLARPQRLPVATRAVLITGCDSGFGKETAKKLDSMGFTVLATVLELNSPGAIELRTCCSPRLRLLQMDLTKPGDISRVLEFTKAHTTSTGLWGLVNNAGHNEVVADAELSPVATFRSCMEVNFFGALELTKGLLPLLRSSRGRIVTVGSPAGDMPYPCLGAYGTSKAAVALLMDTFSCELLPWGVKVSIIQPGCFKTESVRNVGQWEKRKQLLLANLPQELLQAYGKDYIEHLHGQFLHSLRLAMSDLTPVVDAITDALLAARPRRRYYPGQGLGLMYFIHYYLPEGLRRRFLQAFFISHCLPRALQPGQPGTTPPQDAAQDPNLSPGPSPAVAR
Summary of the method: (§1)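 HEK-293 cells transfected with pcDNA3 encoding human enzyme carrying C-terminal FLAG tag. Compounds diluted from DMSO stocks, used immediately, screened at final 200 nM. Reactions stopped with methanol containing 2 mM unlabeled cortisone and cortisol. Steroids separated by TLC, then scintillation counting; readout is residual substrate conversion.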

[2] = biological target: T2, 11-beta-hydroxysteroid dehydrogenase 1 (Homo sapiens, UniProt P28845); test: Inhibition of human recombinant 11beta-HSD1 expressed in HEK293 cells assessed as residual conversion of [1,2-3H]-cortisone to cortisol at 0.2 uM by scintillation counting; assay type: cell-based; summary of the method: as §1
Target sequence in this assay (P28845 whole entry, looked up): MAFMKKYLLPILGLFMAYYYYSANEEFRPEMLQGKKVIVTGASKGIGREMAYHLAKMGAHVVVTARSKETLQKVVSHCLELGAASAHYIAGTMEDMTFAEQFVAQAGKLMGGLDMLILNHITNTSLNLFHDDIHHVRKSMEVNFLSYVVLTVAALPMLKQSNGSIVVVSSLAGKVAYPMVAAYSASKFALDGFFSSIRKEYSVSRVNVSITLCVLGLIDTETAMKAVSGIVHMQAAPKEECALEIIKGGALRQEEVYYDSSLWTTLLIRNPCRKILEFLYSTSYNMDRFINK

[3] = Selectivity ratio of IC50 for human recombinant 11beta-HSD2 to IC50 for human recombinant 11beta-HSD1
[4] = biological target: T2, 11-beta-hydroxysteroid dehydrogenase 1; test: Inhibition of human recombinant 11beta-HSD1 expressed in HEK293 cells assessed as conversion of [1,2-3H]-cortisone to cortisol by scintillation counting; assay type: cell-based
Target sequence in this assay (P28845 whole entry): as the sequence (P28845 whole entry, looked up) above

[5] = biological target: T3, 11-beta-hydroxysteroid dehydrogenase type 2 (Homo sapiens, UniProt P80365); test: Inhibition of human recombinant 11beta-HSD2 expressed in HEK293 cells assessed as conversion of [1,2,6,7-3H]-cortisol to cortisone by scintillation counting; assay type: cell-based
T3 sequence (P80365 whole entry): T1 sequence (whole entry)

Row | Compound | Activity [1] [%] | Activity [2] [%] | Ratio [3] | pIC50 [4] | pIC50 [5]
1 | CC(=O)O[C@H]1CC[C@]2(C)[C@H]3C(=O)C=C4[C@@H]5C[C@@](C)(C(=O)N(O)C(C)(C)C)CC[C@]5(C)CC[C@@]4(C)[C@]3(C)CC[C@H]2C1(C)C | 85 | 86 |  |  | 
2 | CN(O)C(=O)[C@@]1(C)CC[C@]2(C)CC[C@]3(C)C(=CC(=O)[C@@H]4[C@@]5(C)CC[C@H](NS(=O)(=O)C(F)(F)F)C(C)(C)[C@@H]5CC[C@]43C)[C@@H]2C1 | 44 | 71 |  |  | 
3 | CC1(C)[C@H](NS(C)(=O)=O)CC[C@]2(C)[C@H]3C(=O)C=C4[C@@H]5C[C@@](C)(C(=O)O)CC[C@]5(C)CC[C@@]4(C)[C@]3(C)CC[C@@H]12 | 4 | 32 |  |  | 
4 | CC1(C)[C@@H](NS(C)(=O)=O)CC[C@]2(C)[C@H]3C(=O)C=C4[C@@H]5C[C@@](C)(C(=O)O)CC[C@]5(C)CC[C@@]4(C)[C@]3(C)CC[C@@H]12 | 4 | 58 |  |  | 
5 | CC(=O)N[C@H]1CC[C@]2(C)[C@H]3C(=O)C=C4[C@@H]5C[C@@](C)(C(=O)N(C)O)CC[C@]5(C)CC[C@@]4(C)[C@]3(C)CC[C@H]2C1(C)C | 4 | 72 |  |  | 
6 | CONC(=O)[C@@]1(C)CC[C@]2(C)CC[C@]3(C)C(=CC(=O)[C@@H]4[C@@]5(C)CC[C@H](O)C(C)(C)[C@@H]5CC[C@]43C)[C@@H]2C1 |  |  | 0.4 | 6.03 | 5.67
7 | CC1(C)[C@@H](NS(=O)(=O)C(F)(F)F)CC[C@]2(C)[C@H]3C(=O)C=C4[C@@H]5C[C@@](C)(C(=O)O)CC[C@]5(C)CC[C@@]4(C)[C@]3(C)CC[C@@H]12 | 22 | 87 |  |  | 
8 | CC(=O)N[C@H]1CC[C@]2(C)[C@H]3C(=O)C=C4[C@@H]5C[C@@](C)(C(=O)O)CC[C@]5(C)CC[C@@]4(C)[C@]3(C)CC[C@H]2C1(C)C |  |  |  | 6.08 | 6.34
9 | CO/N=C1\CC[C@]2(C)[C@H]3C(=O)C=C4[C@@H]5C[C@@](C)(C(=O)O)CC[C@]5(C)CC[C@@]4(C)[C@]3(C)CC[C@H]2C1(C)C |  |  |  | 5.82 | 
10 | C=CCONC(=O)[C@@]1(C)CC[C@]2(C)CC[C@]3(C)C(=CC(=O)[C@@H]4[C@@]5(C)CC[C@H](OC(C)=O)C(C)(C)[C@@H]5CC[C@]43C)[C@@H]2C1 | 84 | 99 |  |  | 
11 | CN(O)C(=O)[C@@]1(C)CC[C@]2(C)CC[C@]3(C)C(=CC(=O)[C@@H]4[C@@]5(C)CC[C@@H](NS(=O)(=O)C(F)(F)F)C(C)(C)[C@@H]5CC[C@]43C)[C@@H]2C1 | 82 | 88 |  |  | 
12 | CC1(C)[C@@H](O)CC[C@]2(C)[C@H]3C(=O)C=C4[C@@H]5C[C@@](C)(C(=O)NO)CC[C@]5(C)CC[C@@]4(C)[C@]3(C)CC[C@@H]12 |  |  |  | 5.94 | 
13 | CON[C@@H]1CC[C@]2(C)[C@H]3C(=O)C=C4[C@@H]5C[C@@](C)(C(=O)O)CC[C@]5(C)CC[C@@]4(C)[C@]3(C)CC[C@H]2C1(C)C | 5 | 43 |  | 7.21 | 8.31
14 | CON[C@H]1CC[C@]2(C)[C@H]3C(=O)C=C4[C@@H]5C[C@@](C)(C(=O)N(C)O)CC[C@]5(C)CC[C@@]4(C)[C@]3(C)CC[C@H]2C1(C)C | 30 | 93 |  |  | 
15 | CC1(C)[C@H](NS(=O)(=O)C(F)(F)F)CC[C@]2(C)[C@H]3C(=O)C=C4[C@@H]5C[C@@](C)(C(=O)O)CC[C@]5(C)CC[C@@]4(C)[C@]3(C)CC[C@@H]12 | 50 | 99 |  |  | 
16 | CN(O)C(=O)[C@@]1(C)CC[C@]2(C)CC[C@]3(C)C(=CC(=O)[C@@H]4[C@@]5(C)CC[C@H](O)C(C)(C)[C@@H]5CC[C@]43C)[C@@H]2C1 | 7 | 71 |  |  | 
17 | CC1(C)C(=O)CC[C@]2(C)[C@H]3C(=O)C=C4[C@@H]5C[C@@](C)(C(=O)O)CC[C@]5(C)CC[C@@]4(C)[C@]3(C)CC[C@@H]12 |  |  |  | 6.21 | 
18 | CC(=O)O[C@H]1CC[C@]2(C)[C@H]3C(=O)C=C4[C@@H]5C[C@@](C)(C(=O)NO)CC[C@]5(C)CC[C@@]4(C)[C@]3(C)CC[C@H]2C1(C)C |  |  |  | 6.20 | 
19 | CON(C)C(=O)[C@@]1(C)CC[C@]2(C)CC[C@]3(C)C(=CC(=O)[C@@H]4[C@@]5(C)CC[C@H](OC(C)=O)C(C)(C)[C@@H]5CC[C@]43C)[C@@H]2C1 | 72 | 95 |  |  | 
20 | CON[C@H]1CC[C@]2(C)[C@H]3C(=O)C=C4[C@@H]5C[C@@](C)(C(=O)O)CC[C@]5(C)CC[C@@]4(C)[C@]3(C)CC[C@H]2C1(C)C | 2 | 33 |  | 7.37 | 7.84
